# From ChEMBL document CHEMBL1153954, “Promiscuous aggregate-based inhibitors promote enzyme unfolding” (J Med Chem, 2009)
# Activity calls are given as the source filed them. The rule behind the calls is not given here.
# Biological target: AmpC (Escherichia coli) (UniProt Q83TT7)
# Assay: Inhibition of Escherichia coli AmpC assessed as induction of protein unfolding measured by trypsin mediated degradation of compound-AmpC enzyme complex at 100 uM after 4 hrs by gel electrophoresis
# In short: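 AmpC (0.5 μM) was preincubated 5 min with or without 100 μM aggregator in 50 mM KPi, pH 7.0, 1% DMSO final. Trypsin (0.01 or 0.025 mg/mL) was then added, and digestion ran at room temperature for 0, 15, 30 min, 1 h or 4 h. Samples were boiled in DTT-containing loading buffer and the AmpC band was followed by SDS-PAGE.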
# Chain of AmpC (Escherichia coli) (Q83TT7 as listed by the source): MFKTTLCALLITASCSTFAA
smiles,measurement,value
CCCCCCNC(=O)Nc1ccc(S(=O)(=O)Nc2ccc(CCNC[C@H](O)COc3ccc(O)cc3)cc2)cc1,Activity,Active
